Compound activity deposited in PubChem by SRMLSC.
tolC growth inh – E. coli tolC mutant growth inhibition; growth inhibition, % at 10 µM (by protocol); E. coli BW25113 tolC mutant growth, OD615; 65,000 compounds, 2.2% hits; AID 573;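 active = growth inhibition at or above a cutoff equal to the mean over every tested compound plus 3 SD, cut at about 60% in these data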;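 note: growth measured after 20 h incubation at 37 °C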
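Test system: E. coli BW25113 ΔtolC::kan bacteria | Medium: Kanamycin-containing LB broth (50 µg/mL) | Dosing: One dose of 10 µM final | Times: 20 h incubation with compound, 37 °C | Detection: Optical density read at 615 nm | Read-out basis: Percent growth inhibition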
PostGolgi ctrl – inhibits growth of the yeast control strain. efflux-deficient yeast background strain, growth absorbance A615, 16 h. inhibition, % at 10 µM. 98,000 compounds, 5% hits
HER2 expr 66K – inhibitors of human Her2 kinase expression | P04626 | SKBR-3 HER2 protein level, AlphaScreen, 18-24 h; stronger effect = lower value | 65,000 compounds, 0.69% hits | HER2 level % of control, % at 10 µM | AID 645;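 active = HER2 level under 5% of the carrier-only control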;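 note: lower value means stronger loss of Her2 protein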
Ecoli WT expand – growth inhibitors of E. coli BW25113 wild type; OD600 absorbance; growth inhibition, % at 100 µM; 98,000 compounds, 0.15% hits; AID 710;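 active = growth inhibition above about 50% at one test dose, limit read from the data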;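 note: growth measured after 20 h incubation at 37 °C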
PostGolgi yeast – growth inhibition of a yeast mutant, post-Golgi transport screen. post-Golgi transport phenotypic cell assay. inhibition, % at 10 µM. 98,000 compounds, 0.9% hits. AID 739;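 note: yeast cells grown in 1536-well plates; yeast grown about 18 h at 30C before absorbance read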
Of the large screens only hits and unclear results are named; the others gave an inactive call. A selection: hits, their analogues and other compounds. The true share with any hit is near 6.6%. Cut-off read from the data, not from the text of the source, unless noted: active = inhibition above about 30%; inactive = the rest.

O=C(c1cccc2ccccc12)N1CCN(CC2CC=CCC2)CC1 (configuration not stated)	none
COc1ccc(-c2c3c(=O)n(C)c(=O)n(C)c3cn2C2CCCCC2)cc1	PostGolgi ctrl 41
Cc1ccc(C(=O)NCCCCNC(=O)c2ccc(C)o2)o1	none
O=C(Cc1ccccc1)N/N=C/c1cccs1	none (no result: tolC growth inh, HER2 expr 66K)
O=C(CN1CCN(c2ccccn2)CC1)N1c2ccccc2Sc2ccc(C(F)(F)F)cc21	PostGolgi ctrl 41
Cc1ccc(C(=O)NCc2occc2C(=O)O)o1	PostGolgi yeast 34.1
N#CCc1ccc(NC(=O)Nc2cccc(Cl)c2)cc1	PostGolgi ctrl 31
O=C1c2ccccc2-c2ncnc3cccc1c23	none (no result: PostGolgi ctrl, Ecoli WT expand, PostGolgi yeast)
O=C(CSC(=S)N1CCCCC1)Nc1nc(-c2ccccc2)c(-c2ccccc2)o1	none (no result: tolC growth inh, HER2 expr 66K)
COc1ccc2[nH]c3c(N4CC(C)OC(C)C4)ncnc3c2c1 (configuration not stated)	none (no result: tolC growth inh, HER2 expr 66K)
O=C(CN1CCCCC1)Nc1cccc(Br)c1	none
N#CC1=C(N)N2C(=C(C#N)C13CCN(Cc1ccccc1)CC3)Nc1ccccc12	PostGolgi ctrl 30.2
O=C1C(C2=C(O)c3ccccc3C2=O)=Nc2ccccc21	HER2 expr 66K -16
O=S(=O)(c1cccc2cccnc12)N1CCN(c2ccccc2)CC1	none (no result: tolC growth inh, HER2 expr 66K)
CC(C)(C)OC(=O)N1CCC[C@H]1c1nnc(SCc2ccccc2F)o1	none
CCOC(=O)c1nnn(-c2nonc2-n2cccc2)c1CN1CCC(C)CC1	tolC growth inh 70
CCc1ccc(-c2cc(C(=O)Nn3cnnc3)c3ccccc3n2)cc1	none (no result: tolC growth inh, HER2 expr 66K)
Cc1cccc(-c2cc3nc4c(c(N5CCOCC5)n3n2)CCCC4)c1	tolC growth inh 84.7, PostGolgi ctrl 72.3
O=S(=O)(NCCSc1ccc(Cl)cc1)c1ccc2c(c1)OCCO2	tolC growth inh 100, PostGolgi ctrl 31
COc1ccc(S(=O)(=O)Nc2cc(C)nn2-c2ccccc2)cc1	none (no result: tolC growth inh, HER2 expr 66K)
O=C(NCCN1C(=O)C2C3C=CC(C3)C2C1=O)Nc1ccc(Br)cc1 (configuration not stated)	none
Cc1cccnc1Nc1nc(-c2ccc(O)cc2O)cs1	tolC growth inh 100, PostGolgi ctrl 59
Cc1ccc(C)c(OCCCC(=O)Nc2nccs2)c1	none (no result: tolC growth inh, HER2 expr 66K)
CCCCOc1ccc(C(=O)CCN2CCCCC2)cc1	none (no result: PostGolgi ctrl, Ecoli WT expand, PostGolgi yeast)
CC1OC2(OC1C)C(=O)Nc1ccccc12 (configuration not stated)	none (no result: tolC growth inh, HER2 expr 66K)
CC(=O)c1c(C)[nH]c(C(=O)CSc2nc3ccc(C)cc3[nH]2)c1C	PostGolgi ctrl 35 (no result: tolC growth inh, HER2 expr 66K)
CC(=O)Nc1ccc(OCC=C(Cl)Cl)cc1	none
Cc1ccccc1C(=O)NNc1ccc([N+](=O)[O-])cc1	none (no result: tolC growth inh, HER2 expr 66K)
Cc1nc2cc(-c3ccccc3)nn2c(C)c1CCC(=O)N1CCN(c2ccccc2)CC1	PostGolgi ctrl 45 (no result: tolC growth inh, HER2 expr 66K)
COCCn1c(SCC(=O)N2CCCC2)nnc1C(C)C	none
O=C(Nc1sc2c(c1C(=O)NCC1CCCO1)CCCC2)c1cccs1 (configuration not stated)	PostGolgi ctrl 68, PostGolgi yeast 86
CCSC1=C(C#N)C2(CCCC2)C(C#N)=C(N)N1	none
CN1CCN(CCCNC(=O)Cn2nc(-c3ccccc3)ccc2=O)CC1	PostGolgi yeast 41
N#CC1=C(SCC(=O)c2cc3ccccc3oc2=O)NC(=O)C(C#N)C12CCCC2 (configuration not stated)	tolC growth inh 61
O=C(c1cccnc1)N1C2CCC1CC(O)(c1ccc(F)cc1)C2 (configuration not stated)	none
COc1ccc(OC)c(S(=O)(=O)Nc2cc(Cl)cc(Cl)c2)c1	none (no result: PostGolgi ctrl, Ecoli WT expand, PostGolgi yeast)
CCOC(=O)Cc1csc(NC(=O)COc2ccc(OC)cc2)n1	HER2 expr 66K 4.1
CCCn1c(SCC(=O)Nc2sc(C)c(C)c2C(=O)OCC)nc2c1c(=O)n(C)c(=O)n2C	none
N#Cc1cc2c(nc1SCc1ccccc1)CCCCC2	PostGolgi ctrl 30.9 (no result: tolC growth inh, HER2 expr 66K)
CCn1cc(C(=O)N2CC(C)CC(C)C2)c(=O)c2cc(S(=O)(=O)N3CCOCC3)ccc21 (configuration not stated)	none
COc1c(Cl)cc(-c2noc(C)c2C(=O)NCCc2ccc(C)cc2)cc1Cl	PostGolgi ctrl 37 (no result: tolC growth inh, HER2 expr 66K)
O=C(CSc1ccc(Cl)cc1Cl)N1CCC(c2nc3ccccc3s2)CC1	PostGolgi ctrl 38 (no result: tolC growth inh, HER2 expr 66K)
c1cc2c(cc1-c1cnc3n1CCC3)OCCO2	PostGolgi ctrl 37
CCc1ccc(/C=N/NC(=O)c2cc(C3CC3)nc3ccccc23)s1	PostGolgi ctrl 32.0 (no result: tolC growth inh, HER2 expr 66K)
CCOc1ccc(NC(=O)CN(c2cccc(C(F)(F)F)c2)S(C)(=O)=O)cc1	none (no result: tolC growth inh, HER2 expr 66K)
O=C(c1cc2ccccc2oc1=O)N(Cc1ccco1)Cc1cccs1	PostGolgi ctrl 49
